Data taken from ChEMBL document CHEMBL1150123, “Constituents of the twigs of Hernandia ovigera that inhibit the transformation of JB6 murine epidermal cells” (J Nat Prod, 2002).
Values after ≈ are worked out from the molar mass of the structure shown.

How the values were obtained:
[1] = Inhibition of 12-O-tetradecanoylphorbol 13-acetate-induced transformation of mouse JB6 cells after 14 days by soft agar assay; format: functional, cell-based
[2] = Cytotoxicity against mouse JB6 cells after 3 days by trypan blue staining; format: cell-based; details: JB6, 72 h
Outline: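 JB6 cells at 1×10^4 cells/mL were preincubated 24 h, then exposed to a range of test-compound concentrations for 3 days. Trypsinized cells were mixed with 0.4% trypan blue, and percent viability was scored microscopically.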

[3] = Ratio of IC50 for mouse JB6 cells to IC50 for inhibition of 12-O-tetradecanoylphorbol 13-acetate-induced transformation of mouse JB6 cells
Outline: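 Ratio of two IC50s. The first is trypan blue cytotoxicity: JB6 cells, 24 h preincubation, 3-day exposure. The second is soft-agar transformation: TPA-sensitive P+ JB6 cells in 0.5% agar with TPA plus compound, triplicate wells, 14 days at 37 °C. Colonies of ≥15 cells were counted in three 0.25 cm² areas. Frequency is relative to TPA and 0.1% DMSO controls.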

SMILES | IC50 [1] | IC50 [2] | Ratio IC50 [3]
COc1cc([C@@H]2OC[C@H]3[C@@H]2CO[C@H]3c2cc(OC)c3c(c2)OCO3)cc(OC)c1OC [DIASESARTEMIN] | > 4 µg/mL | – | –
COc1cc([C@@H]2c3cc4c(cc3[C@H](OC(C)=O)[C@H]3COC(=O)[C@@H]23)OCO4)cc(OC)c1OC | 0.15 µg/mL (≈ 0.329 µM) | 1.2 µg/mL (≈ 2.63 µM) | 10
COc1cc([C@H]2OC[C@H]3[C@@H]2CO[C@@H]3c2cc(OC)c(OC)c(OC)c2)cc(OC)c1OC | > 4 µg/mL | – | –
COc1cc([C@@H]2OC[C@@H]3C(=O)OC[C@@H]32)cc(OC)c1OC [CARUILIGNAN C] | > 4 µg/mL | – | –
COc1cc([C@@H]2c3c(cc4c(c3OC)OCO4)[C@H](OC(C)=O)[C@H]3COC(=O)[C@@H]23)cc(OC)c1OC | > 4 µg/mL | – | –
COc1cc(C[C@H]2C(=O)OC[C@@H]2Cc2cc(OC)c3c(c2)OCO3)cc(OC)c1OC | > 4 µg/mL | – | –
COc1ccc([C@@H]2OC[C@@H]3[C@H]2CO[C@@H]3c2cc(OC)c(OC)c(OC)c2)cc1OC | > 4 µg/mL | – | –
COc1cc(C[C@H]2C(=O)OC[C@@H]2Cc2ccc3c(c2)OCO3)cc(OC)c1OC | > 4 µg/mL | – | –
COc1cc([C@H]2OC[C@H]3[C@@H]2CO[C@H]3c2cc(OC)c(OC)c(OC)c2)cc(OC)c1OC [EPIYANGAMBIN] | 0.4 µg/mL (≈ 0.896 µM) | 5.7 µg/mL (≈ 12.8 µM) | 10
COc1cc2c(cc1OC)C(=O)N(C)CC2 | > 4 µg/mL | – | –
